Assay results: ChEMBL document CHEMBL1909628, “Discovery of 6-substituted indole-3-glyoxylamides as lead antiprion agents with enhanced cell line activity, improved microsomal stability and low toxicity” (Eur J Med Chem, 2011)

Key:
[1] = (§1) Toxicity in zebrafish assessed as organism survival at 5 uM treated at 48 hrs post-fertilization measured after 3 days; format: organism-based, Danio rerio; settings: in vivo
Procedure, shortened: (§2)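 AB wild-type zebrafish embryos dechorionated with pronase at 48 hpf, 3 per well in methylene blue-free E3 medium. Dosed at 5 uM from 10 mM DMSO stocks (1% v/v DMSO). Kept at 28 °C for 72 h without food; survival scored at day 5 versus vehicle controls. Two experiments, each in triplicate.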

Danio rerio [2] = species on record: Danio rerio; experiment: Toxicity in zebrafish assessed as otic capsule deformities at 5 uM treated at 48 hrs post-fertilization measured after 3 days by acridine orange staining method; format: organism-based; settings: in vivo, 72 h
Procedure, shortened: (§3)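 Zebrafish larvae dosed at 5 uM from 48 hpf for three days (28 °C, E3 medium, 1% DMSO). Stained with acridine orange at 1 mg/mL in E3 for 30 min, then washed 3 × 10 min. Anesthetized with tricaine, mounted in 1% low-melt agarose with tricaine, and examined by microscopy for apoptosis and deformities.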

[3] = Antiprion activity against PrPsc infected in mouse SMB.s15 cells assessed as complete clearance of PrPSc after 5 days by dot blot analysis; format: cell-based; settings: SMB.s15, 120 h
Procedure, shortened: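 SMB.s15 cells (scrapie-infected, mesodermal origin) in Medium 199 with 10% newborn calf and 5% fetal calf serum, seeded at 12,000 cells/well, 24 h attachment. Compound added from DMSO stock via HBSS dilution, 5 days at 37 °C. Lysates dot-blotted, proteinase K digestion (1 h, 37 °C), guanidine thiocyanate, anti-PrP 6H4 mAb, ECL. Triplicate, PrPSc relative to DMSO-only control.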

[4] = Antiprion activity against PrPsc infected in mouse ScN2a cells assessed as complete clearance of PrPSc after 5 days by ELISA; format: cell-based; settings: 120 h
Procedure, shortened: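 ScN2a cells (N2a infected with RML prion strain) seeded at 4×10^5 cells/well in MEM with 10% FBS, GlutaMax, geneticin. Compound added 4 h after seeding, 0.5% final DMSO, 5 days at 37 °C. Lysates captured on D18 Fab-coated ELISA plates overnight at 4 °C, HRP-D13 detection, ABTS, absorbance at 405 nm. Dose-response curves from three independent experiments.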

Danio rerio [5] = species on record: Danio rerio; experiment: Toxicity in zebrafish assessed as induction of apoptosis at 5 uM treated at 48 hrs post-fertilization measured after 3 days by acridine orange staining method; format: organism-based; settings: in vivo, 72 h; procedure, shortened: as §3
ScN2a = experiment: Cytotoxicity against mouse ScN2a cells up to 32 uM; format: cell-based
Procedure, shortened: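 ScN2a cells seeded separately in 96-well plates. Calcein cell viability assay run in parallel with the ELISA screen, up to 32 uM maximum.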

[6] = Metabolic stability in mouse liver microsomes assessed as compound remaining after 30 mins by HPLC analysis; format: ADME, Microsome; settings: read-out: Stability
Procedure, shortened: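 Mouse liver microsomes (0.5 mg/mL stock) in 0.2 M potassium phosphate pH 7.0 with DL-isocitrate, MgCl2 and isocitrate dehydrogenase. Preincubated 5 min at 37 °C, then started with NADPH. Sampled at t=0 and after 30 min at 37 °C, quenched in ice-cold acetonitrile with internal standard. Analysed by C18 HPLC, UV at 267 nm, in triplicate.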

Danio rerio [7] = species on record: Danio rerio; experiment: Toxicity in zebrafish assessed as swim bladder deformities at 5 uM treated at 48 hrs post-fertilization measured after 3 days by acridine orange staining method; format: organism-based; settings: in vivo, 72 h; procedure, shortened: as §3
[8] = Cytotoxicity against mouse SMB.s15 cells at 20 uM after 5 days by MTT assay; format: cell-based; settings: smb.s15, 120 h
Procedure, shortened: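 SMB.s15 cells at 12,000 cells/well, exposed to compound for 5 days at 37 °C (DMSO stock diluted via HBSS into medium). Viability measured by MTT assay per the reagent's standard protocol.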

Danio rerio [9] = species on record: Danio rerio; experiment: Toxicity in zebrafish assessed as yolk deformities at 5 uM treated at 48 hrs post-fertilization measured after 3 days by acridine orange staining method; format: organism-based; settings: in vivo, 72 h; procedure, shortened: as §3
Danio rerio [10] = species on record: Danio rerio; experiment: as §1; format: organism-based; settings: in vivo, 72 h, 5 µM; procedure, shortened: as §2
[11] = Solubility of the compound; format: physicochemical
[12] = (§4) Toxicity in zebrafish assessed as mortality rate at 5 uM measured after 72 hrs; format: organism-based, Danio rerio; settings: in vivo, read-out: Activity; procedure, shortened: as §2
Danio rerio [13] = species on record: Danio rerio; experiment: as §4; format: organism-based; settings: in vivo, 72 h, 5 µM; procedure, shortened: as §2

Compound	survival at 72 h, 5 µM [1] [%]	Activity (Danio rerio [2])	EC50 [3] [nM]	EC50 [4] [nM]	Activity (Danio rerio [5])	Activity (ScN2a)	remaining at 0.5 h [6] [%]	Activity (Danio rerio [7])	Activity [8]	Activity (Danio rerio [9])	Activity (Danio rerio [10])	solubility [11]	mortality at 72 h, 5 µM [12] [%]	Activity (Danio rerio [13])
COc1ccc(NC(=O)C(=O)c2c[nH]c3cc(C#N)ccc23)cc1	100	Non-toxic	2.2	11	Non-toxic	Non-toxic	87.5	Non-toxic	Non-toxic	Non-toxic	–	–	–	–
O=C(Nc1ccc(-n2cccc2)cc1)C(=O)c1c[nH]c2ccccc12	–	–	6	–	–	Non-toxic	–	–	Non-toxic	–	Toxic	Insoluble	–	–
O=C(Nc1ccc(-c2nnco2)cc1)C(=O)c1c[nH]c2ccccc12	–	–	–	–	–	–	–	–	–	–	–	Insoluble	–	–
O=C(Nc1ccc(-n2cccn2)cc1)C(=O)c1c[nH]c2ccccc12	–	Non-toxic	1	14	Non-toxic	Non-toxic	93.6	Non-toxic	Non-toxic	Non-toxic	Toxic	Insoluble	–	–
O=C(Nc1ccc(-n2cncn2)cc1)C(=O)c1c[nH]c2ccccc12	–	–	–	–	–	–	–	–	–	–	–	Insoluble	–	–
Cc1ccc2c(C(=O)C(=O)Nc3ccc(N4CCOCC4)cc3)c[nH]c2c1	100	Non-toxic	3.1	–	Non-toxic	Non-toxic	–	Non-toxic	Non-toxic	Non-toxic	–	–	20	–
O=C(Nc1ccc(-n2ccnc2)cc1)C(=O)c1c[nH]c2ccccc12	–	–	1.3	16	–	Non-toxic	–	–	Non-toxic	–	–	Insoluble	–	–
COc1ccc(NC(=O)C(=O)c2c[nH]c3ccccc23)cc1	100	–	11	91	–	Non-toxic	67.9	–	Non-toxic	–	–	–	20	–
Cc1ccc(NC(=O)C(=O)c2c[nH]c3ccccc23)cc1	–	–	130	206	–	Non-toxic	64.9	–	Non-toxic	–	Toxic	–	–	Non-toxic
Cn1ccc(-c2ccc(NC(=O)C(=O)c3c[nH]c4ccccc34)cc2)n1	–	–	–	–	–	–	–	–	–	–	–	Insoluble	–	–
